Compound activity from PubChem.
Env fusion inh = inhibitors of HIV Env-mediated cell fusion; HeLa-JRFL Env/CEM21 cell fusion, luciferase; inhibition, % at 12.3 µM; 1.1% of 360,000 active; AID 651610;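 active = mean replicate inhibition score of at least 50 and every replicate individually at or above 50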;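 also: 0% = plate neutral controls and 100% = maraviroc near 300 nM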
SR-BI uptake up = SR-BI HDL lipid transfer activation | CHO ldlA[mSR-BI] cells, DiI-HDL uptake fluorescence, 3 h; 100 = double the neutral-control signal | 0.096% of 320,000 active | activation, % at 12.5 µM;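 active = mean replicate activation of at least 60% and every replicate at or above 60%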;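 also: 0% = median plate neutral-control signal and 100% = twice that signal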
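Test system: SR-BI-overexpressing, LDLR-lacking CHO cells; Also added: labelled HDL, 10 µg/mL; Measured by: bottom-read cell fluorescence after medium removal, ex 550/em 595 nm; Timing: 3 h uptake period with compound, 37 °C; Buffer or medium: F12, 0.5% BSA, 25 mM HEPES; Doses: single compound concentration, delivered by pin transfer.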
PglD inh = inhibitors of Campylobacter jejuni PglD acetyltransferase; purified PglD enzyme, DTNB colorimetric CoA detection; inhibition, % at 12.5 µM; 0.098% of 360,000 active; in the data active = inhibition above about 16%, passing the limit was not always enough
Glyco luc inh = N-linked glycosylation inhibition | D54 ERlucT glycosylation luciferase reporter, 24 h; percent of 100 nM tunicamycin response | reporter increase, % at 12.5 µM | 0.23% of 360,000 active;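 active = mean luciferase reporter signal, scaled so untreated is 0 and the glycosylation-blocking control 100, at or above a set limit in every replicate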;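 also: luciferase carries N-glycosylation sites so blocking glycosylation raises the light; 0% = median of neutral control wells and 100% = median of 100 nM tunicamycin wells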
SR-BI HDL uptake = inhibitors of mouse SR-BI mediated HDL lipid uptake. inhibition, % at 12.5 µM. Q61009. ldlA[mSR-BI] CHO cells, DiI-HDL uptake fluorescence, 3 h. 0.96% of 320,000 active;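 active = mean replicate inhibition of at least 70% and a set share of replicates each scoring 70 or more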;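 also: 0% = median of neutral control wells and 100% = median of positive control wells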
Target sequence (Q61009 whole entry, looked up): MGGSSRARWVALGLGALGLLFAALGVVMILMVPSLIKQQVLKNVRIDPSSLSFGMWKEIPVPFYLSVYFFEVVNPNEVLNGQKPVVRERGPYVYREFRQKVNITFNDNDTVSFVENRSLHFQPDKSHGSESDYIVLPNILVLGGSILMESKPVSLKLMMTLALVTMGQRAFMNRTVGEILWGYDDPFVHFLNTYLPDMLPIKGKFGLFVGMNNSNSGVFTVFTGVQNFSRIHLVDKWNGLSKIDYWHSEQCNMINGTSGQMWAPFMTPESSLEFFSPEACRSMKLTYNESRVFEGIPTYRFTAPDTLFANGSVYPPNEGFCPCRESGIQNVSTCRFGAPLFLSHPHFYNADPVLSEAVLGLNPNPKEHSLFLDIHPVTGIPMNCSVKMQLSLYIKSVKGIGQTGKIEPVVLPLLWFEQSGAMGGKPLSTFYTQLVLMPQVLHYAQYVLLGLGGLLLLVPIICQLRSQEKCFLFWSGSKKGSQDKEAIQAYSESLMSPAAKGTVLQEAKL
Rtt109 HAT inh = C. albicans Rtt109 histone acetyltransferase inhibition. inhibition, % at 34.9 µM. purified Rtt109/Vps75, ThioGlo CoA-SH fluorescence, 4 h. 0.16% of 330,000 active;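 active = inhibition of at least 50% in every replicate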
An asterisk follows results filed as active; x = not tested or not shown; [ ] = remark or other dose. An excerpt weighted towards active compounds, which were near 1.9% of everything screened.

SMILES | Env fusion inh | SR-BI uptake up | PglD inh | Glyco luc inh | SR-BI HDL uptake | Rtt109 HAT inh
COc1ccc(NC(=O)c2nc3ccccc3s2)cc1 | -45 | 13 | x | -18 | -13 | 54*
CC(C)c1cc(-c2cc(-c3ccccc3)on2)nc(NC2CCCC2)n1 | 4 | -75 | 3 | -2 | 75* | 0
Cc1ccc(-c2cnc3c(c2)C(=O)N([C@H](C)CO)C[C@H](C)[C@@H](CN(C)C(=O)Cc2ccccc2)O3)cc1 | 6[16.7 µM] | x | -3 | x | x | x
O=C1C2C(c3cccc(/C=C/c4ccccc4)c3)CC=CC2C(c2ccc(C(F)(F)F)cc2)N1Cc1ccccc1 (stereo not given) | 28 | 19 | 4 | -3 | -19 | 2
COc1ccc(NC(=O)c2ccc3c(c2)OCCO3)cc1OC | -25 | -28 | -8 | -5 | 28 | -9
COc1cc(CN2CC3(CCN(C(=O)CN4CCOCC4)CC3)c3c(n(C)c4cc(OC)ccc34)[C@@H]2CO)cc(OC)c1 | 13[16.7 µM] | x | x | x | x | x
CCC(=O)/C=C1/Sc2ccccc2N1CC | x | -12 | 2 | 3 | 12 | 20
Cc1ccc2c(c1)N(C(=O)c1ccco1)C(C)(C)c1ssc(=S)c1-2 | 47 | -94 | 0 | -7 | 94* | -6
Cc1cccn2c(=O)c3cc(C(=O)NCCN4CCOCC4)c(=N)n(CCc4ccccc4)c3nc12 | x | x | 1 | 31* | x | -304
Cc1cc(NC(=O)c2cccs2)n(-c2nc3ccccc3[nH]2)n1 | 9 | -93 | x | 22 | 93* | -6
C[C@@H]1CN([C@H](C)CO)C(=O)c2cccc(NS(=O)(=O)c3ccc(Cl)cc3)c2O[C@H]1CN(C)C | x | x | -2 | x | x | x
O=C(NCC[C@@H]1CC[C@@H](NC(=O)C2CCOCC2)[C@@H](CO)O1)Nc1ccc(Cl)cc1 | 9[16.7 µM] | x | 4 | x | x | x
Cc1noc(C)c1S(=O)(=O)Nc1ccc2c(c1)CC(=O)N([C@H](C)CO)C[C@@H](C)[C@H](CN(C)Cc1ccc3c(c1)OCO3)O2 | -21[16.7 µM] | x | 1 | x | x | x
O=C(C[C@@H]1C=C[C@@H](NC(=O)c2ccc3c(c2)OCO3)[C@H](CO)O1)NCc1ccc(F)cc1 | 16[16.7 µM] | x | -2 | x | x | x
CCOC(=O)C1=C(c2ccccc2)NC(SCC(=O)Nc2cccc(C)c2)=C(C#N)C1c1ccco1 (stereo not given) | 111* | -10 | x | -5 | 10 | 22
COc1ccc(S(=O)(=O)Nc2ccc3c(c2)CC(=O)N([C@H](C)CO)C[C@H](C)[C@H](CN(C)S(=O)(=O)c2ccc(C)cc2)O3)cc1 | 99*[16.7 µM] | x | 0 | x | x | x
C[C@@H]1CCCCO[C@@H](CN(C)C(=O)Nc2ccc(F)cc2)[C@@H](C)CN([C@H](C)CO)C(=O)c2cc(NC(=O)Nc3ccc(F)cc3)ccc2O1 | 17[16.7 µM] | x | 3 | x | x | x
Fc1ccc(/C=N/c2c(-c3ccc(F)cc3)nc3n2CCS3)cc1 | x | -77 | 1 | -1 | 77* | -4
C[C@H](CO)N1C[C@H](C)[C@@H](CN(C)C(=O)C2CCC2)Oc2ncc(-c3ccncc3)cc2C1=O | 5[16.7 µM] | x | x | x | x | x
COc1ccc(C)cc1NCc1cccc(OC)c1OC | -4 | -5 | 5 | -1 | 5 | -5
CCC(C)(C)n1nnnc1C(c1ccc(C)cc1)N1CCCC1 (stereo not given) | x | -27 | -3 | 1 | 27 | -8
CC1(C)Cc2cccc(Oc3cc(NN4CCCCC4)c([N+](=O)[O-])cc3[N+](=O)[O-])c2O1 | 72* | 7 | -4 | -10 | -7 | 1
CN(C)CCc1cc2c(c3c1ccc1ccccc13)OCO2 | -35 | 19 | 5 | 78* | -19 | -8
CN(C)S(=O)(=O)c1ccc(N2CCCC2)c(C(=O)NCCc2ccc(F)cc2)c1 | 75* | 13 | -5 | -2 | -13 | 6
COc1cc(CN2CCc3ccccc3C2)ccc1O | 33 | x | x | 93* | x | -4
SMILES | Env fusion inh | SR-BI uptake up | PglD inh | Glyco luc inh | SR-BI HDL uptake | Rtt109 HAT inh
CCOC(=O)c1c(NC(=O)C2=C(C)NC(=S)NC2c2ccc(C)cc2)sc(C)c1C (stereo not given) | -16 | -72 | 8 | -6 | 72* | 4
COc1ccccc1-c1cnc2c(c1)C(=O)N([C@H](C)CO)C[C@@H](C)[C@H](CN(C)C(=O)c1ccncc1)O2 | 5[16.7 µM] | x | 18 | x | x | x
CCNC(=O)C[C@@H]1CC[C@@H]2[C@H](COc3ccc(NC(=O)c4cccs4)cc3C(=O)N2C)O1 | 19[16.7 µM] | x | 1 | x | x | x
C[C@H]1CCCCO[C@H](CN(C)Cc2ccc(Cl)c(Cl)c2)[C@@H](C)CN([C@@H](C)CO)C(=O)c2cc(NC(=O)Nc3ccccc3)ccc2O1 | 39[16.7 µM] | x | -2 | x | x | x
O=C(Nc1ccc(Cl)c(Cl)c1)c1ccc(Cl)c(Cl)c1 | -22 | -67 | -1 | -3 | 67 | -1
C[C@@H]1CN([C@@H](C)CO)C(=O)c2cc(C#Cc3cccnc3)cnc2O[C@H]1CN(C)C | 4[16.7 µM] | x | 6 | x | x | x
COc1cc2c(cc1OC)C(c1ccccc1)N(C(=O)c1ccccc1)CC2 (stereo not given) | -60 | -16 | 0 | 34* | 16 | -4
CCN=C1NC(c2ccc(Cl)cc2)C(C(=O)OC)=C(C)N1Cc1cccc(C(F)(F)F)c1 (stereo not given) | 35 | x | x | x | x | x
COc1cc(C(=O)COC(=O)c2cc([N+](=O)[O-])ccc2N2CCOCC2)ccc1OC(F)F | 15 | -85 | 0 | -1 | 85* | -1
COc1ccc(NC(=O)Nc2cnccn2)c(OC)c1 | 57* | x | -1 | 3 | 12 | -5
COc1cc2oc(=O)cc(-c3ccc(-c4ccc(CO)cc4)cc3)c2c(OC)c1OC | 118* | -8 | -4 | -9 | 8 | -15
CC(=O)c1cccc(-c2cnc3c(NC=O)cc(-c4ccc(F)cc4)cn23)c1 | 4 | x | -6 | 5 | x | x
CNC[C@@H]1Oc2ncc(C#CC3(O)CCCC3)cc2C(=O)N([C@@H](C)CO)C[C@@H]1C | -13[16.7 µM] | x | -1 | x | x | x
C[C@@H]1CN([C@@H](C)CO)C(=O)c2cc(NC(=O)Nc3cccc4ccccc34)ccc2O[C@@H]1CN(C)Cc1ccc(C(F)(F)F)cc1 | -3[16.7 µM] | x | -2 | x | x | x
C[C@@H]1CN([C@H](C)CO)S(=O)(=O)c2ccc(-c3cccnc3)cc2O[C@@H]1CN(C)C(=O)c1cccc(F)c1 | 0[16.7 µM] | x | 0 | x | x | x
COc1ccc(-c2nc(NC(=O)c3ccc(OCC(=O)N4CCOCC4)c(OC)c3)sc2C)cc1 | 36 | -71 | x | -1 | 71* | -5
COc1c(Br)cc(Br)cc1/C=N/NC(=O)c1cccnc1 | -1 | -8 | -3 | 30* | 8 | -4
COc1ccc(-c2cc(C(=O)N3CCCCCC3)c3ccccc3n2)cc1OC | -3 | x | -6 | -3 | x | x
CC(/C=C/c1ccccc1)=N\NC(=S)NC(C)C | 1 | -17 | 1 | -3 | 17 | 1
Nc1ccccc1Sc1nc2ccccc2[nH]1 | -8 | -54 | x | 2 | 54 | 101*
